Test results from ChEMBL document CHEMBL1147439, “Synthesis and SAR evaluation of 1,2,4-triazoles as A(2A) receptor antagonists” (Bioorg Med Chem Lett, 2004).

Assays:
[1] = pKa value was determined; format: physicochemical
Adenosine receptor A2a [2] = target: T1, Adenosine receptor A2a (Homo sapiens, UniProt P29274); assay: Binding affinity towards human recombinant adenosine A2A receptor by displacement of [3H]SCH-58261 radioligand.
Adenosine receptor A1 = target: T2, Adenosine receptor A1 (Homo sapiens, UniProt P30542); assay: Binding affinity for human adenosine A1 receptor by displacement of [3H]DPCPX
T2 sequence (P30542 whole entry): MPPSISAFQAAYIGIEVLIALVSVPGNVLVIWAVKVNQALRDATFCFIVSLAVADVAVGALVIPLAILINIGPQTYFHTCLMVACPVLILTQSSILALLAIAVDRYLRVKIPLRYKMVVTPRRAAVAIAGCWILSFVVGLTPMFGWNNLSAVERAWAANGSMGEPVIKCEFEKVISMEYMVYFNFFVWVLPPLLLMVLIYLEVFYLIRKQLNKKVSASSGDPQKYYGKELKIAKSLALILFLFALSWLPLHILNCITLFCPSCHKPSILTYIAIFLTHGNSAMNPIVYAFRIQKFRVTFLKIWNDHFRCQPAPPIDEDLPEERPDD
Method in brief: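 Membranes from cells expressing recombinant human A1 receptor, pre-mixed with adenosine deaminase and SPA beads. Labelled with [3H]DPCPX (0.6 nM final) against 10 concentrations of competitor or buffer. Buffer: Tris-HCl 50 mM pH 7.4, NaCl 120 mM, KCl 5 mM, CaCl2 2 mM, MgCl2 10 mM. Xanthine amine congener defined non-specific binding. Incubated 60 min at room temperature, centrifuged, scintillation counted. Duplicates, at least two experiments; Ki given as mean.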

[3] = Medium permeability in parallel artificial membrane permeation assay; medium; format: functional
Adenosine receptor A2a [4] = target: Adenosine receptor A2a (Rattus norvegicus, UniProt P30543); assay: Binding affinity for rat adenosine A2A receptor by displacement of [3H]SCH-58261
[5] = Medium permeability in parallel artificial membrane permeation assay; high; format: functional
Adenosine receptor A2a [6] = target: T1, Adenosine receptor A2a; assay: Binding affinity for human adenosine A2A receptor by displacement of [3H]SCH-58,261; inactive

Chain of Adenosine receptor A2a (Rattus norvegicus, UniProt P30543) (P30543 whole entry): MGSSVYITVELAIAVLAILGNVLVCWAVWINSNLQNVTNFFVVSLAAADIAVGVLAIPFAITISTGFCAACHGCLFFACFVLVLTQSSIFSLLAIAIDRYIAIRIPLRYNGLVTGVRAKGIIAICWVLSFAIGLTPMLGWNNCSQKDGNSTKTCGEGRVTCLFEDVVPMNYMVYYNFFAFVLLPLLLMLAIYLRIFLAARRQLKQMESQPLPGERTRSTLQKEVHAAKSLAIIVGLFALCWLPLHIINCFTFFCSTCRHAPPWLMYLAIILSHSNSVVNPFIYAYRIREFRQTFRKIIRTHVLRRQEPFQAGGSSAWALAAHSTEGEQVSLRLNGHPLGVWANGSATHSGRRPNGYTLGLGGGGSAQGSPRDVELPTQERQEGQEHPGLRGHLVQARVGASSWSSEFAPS
T1 sequence (P29274 whole entry): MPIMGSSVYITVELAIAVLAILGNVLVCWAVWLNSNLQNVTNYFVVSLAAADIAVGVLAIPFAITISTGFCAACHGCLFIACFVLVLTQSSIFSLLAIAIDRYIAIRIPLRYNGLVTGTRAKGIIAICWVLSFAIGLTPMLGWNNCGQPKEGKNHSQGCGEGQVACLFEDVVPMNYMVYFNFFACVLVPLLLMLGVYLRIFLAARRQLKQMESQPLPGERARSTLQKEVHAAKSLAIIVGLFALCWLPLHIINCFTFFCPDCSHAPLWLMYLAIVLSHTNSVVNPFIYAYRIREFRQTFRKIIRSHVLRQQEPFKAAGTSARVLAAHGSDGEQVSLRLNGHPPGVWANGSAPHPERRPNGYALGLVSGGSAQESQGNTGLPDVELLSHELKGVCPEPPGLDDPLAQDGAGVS

Ki (Adenosine receptor A2a [2])	SMILES	other results
20 nM	COc1ccc(O)c(/C=N/N=C(\S)Cc2ccccc2)c1	pKa [1]: 6.6
	COc1ccc(O)c(/C=N/NS(=O)(=O)Cc2ccccc2)c1	pKa [1]: 6.5
70 nM	COc1cccc(-c2nnc(Cc3ccc(F)c(F)c3)[nH]2)c1	
1000 nM	COc1cccc(-c2n[nH]c(CCc3ccc(Cl)c(Cl)c3)n2)c1	Ki (Adenosine receptor A1): 1800 nM
700 nM	COc1cccc(-c2n[nH]c(CC3CCCCC3)n2)c1	
700 nM	Oc1ccccc1-c1n[nH]c(-c2ccccc2)n1	
1200 nM	S/C(Cc1ccccc1)=N\N=C\c1ccc2ccccc2n1	
80 nM	COc1cccc(-c2n[nH]c(Cc3cccc([N+](=O)[O-])c3)n2)c1	
60 nM	Clc1ccc(Cc2nnc(-c3cnccn3)[nH]2)cc1Cl	
> 5200 nM	S/C(Cc1ccccc1)=N\N=C\c1ccccc1	
	COc1ccc(O)c(/C=N/NC(=O)Cc2ccccc2)c1	pKa [1]: 2.9
100 nM	COc1cccc(-c2n[nH]c(Cc3ccc4ccccc4c3)n2)c1	Activity [3]: 0.3 10e-6·s cm-1; Ki (Adenosine receptor A2a [4]): 400 nM; Ki (Adenosine receptor A1): 2500 nM
4700 nM	COc1cccc(/C=N/N=C(\S)Cc2ccccc2)c1O	
2000 nM	S/C(Cc1ccccc1)=N\N=C\c1cnc2ccccc2c1	
> 5200 nM	Clc1ccc(Cc2nnc(C3CCCNC3)[nH]2)cc1Cl (configuration not stated)	
100 nM	S/C(Cc1ccccc1)=N\N=C\c1ccccn1	
> 5200 nM	COc1cccc(O)c1/C=N/N=C(\S)Cc1ccccc1	
20 nM	COc1cccc(-c2n[nH]c(Cc3cccc(F)c3F)n2)c1	Ki (Adenosine receptor A2a [4]): 40 nM; Ki (Adenosine receptor A1): 900 nM; Activity [5]: 3.8 10e-6·s cm-1
1000 nM	c1cc(CN2CCCC2)cc(-c2n[nH]c(-c3ccc4c(c3)OCCO4)n2)c1	Ki (Adenosine receptor A1): 7600 nM
90 nM	COc1cccc(-c2nnc(Cc3ccc(Cl)c(Cl)c3)[nH]2)c1OC	
700 nM	COc1cccc(-c2nnc(-c3ccc(Cl)c(Cl)c3)[nH]2)c1	Ki (Adenosine receptor A1): 6100 nM
400 nM	Cn1nc(-c2ccc(N=[N+]=[N-])cc2)nc1-c1cccc(CN2CC=CC2)c1	Ki (Adenosine receptor A1): 7300 nM
1400 nM	Oc1ccc(OC(F)(F)F)cc1/C=N/N=C(\S)Cc1ccccc1	
	Cc1ccc(O)c(C2=NN(C(=S)Cc3ccccc3)CC2)c1	Ki (Adenosine receptor A2a [6]): > 5.2 µM
40 nM	COc1cccc(-c2n[nH]c(Cc3ccc(Cl)c(Cl)c3)n2)c1	Ki (Adenosine receptor A1): 1900 nM
4200 nM	COc1cc(/C=N/N=C(\S)Cc2ccccc2)c(O)c(OC)c1	
100 nM	Clc1ccc(Cc2n[nH]c(-c3ccc4c(c3)OCO4)n2)cc1Cl	
20 nM	COc1cccc(-c2n[nH]c(Cc3ccccc3Br)n2)c1	
> 5200 nM	COc1cccc(-c2nnc(CN3CCCCC3)[nH]2)c1	
100 nM	COc1ccc(/C=N/N=C(\S)Cc2ccccc2)c(O)c1	

SMILES	Ki (Adenosine receptor A2a [2])	other results
COc1cccc(-c2nc(Cc3ccc(C)c(C)c3)n[nH]2)c1	20 nM	Ki (Adenosine receptor A2a [4]): 90 nM; Ki (Adenosine receptor A1): 1700 nM; Activity [5]: 0.9 10e-6·s cm-1
O=[N+]([O-])c1ccc(O)c(/C=N/N=C(\S)Cc2ccccc2)c1	10 nM	
COc1cccc(-c2n[nH]c(Cc3cccc(Br)c3)n2)c1	10 nM	Ki (Adenosine receptor A2a [4]): 40 nM; Ki (Adenosine receptor A1): 100 nM; Activity [5]: 1.9 10e-6·s cm-1
S/C(Cc1ccccc1)=N\N=C\c1cccnc1	5 nM	
